ChEMBL document CHEMBL5046302, “Identification and Evaluation of Brominated Carbazoles as a Novel Antibiotic Adjuvant Scaffold in MRSA” (2022)
Calls of active or inactive are those of the source. The calls are words filed in the database; no cut-off is given here.

How the values were obtained:
Format in all cases: functional
Staphylococcus aureus [1] = test: Potentiation of oxacillin induced antibacterial activity against methicillin-resistant Staphylococcus aureus assessed as fold decrease in blaI gene expression at 50 uM by RT-qPCR analysis
Summary of the method: (§1)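 Fold dampening is the relative mRNA level of the gene, normalised to 16S rRNA, in oxacillin-treated cells divided by that in cells cotreated with oxacillin plus carbazole. Carbazole was used at 25 or 50 μM, as given in each line.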

Staphylococcus aureus [2] = test: Upregulation of blaZ gene expression in methicillin-resistant Staphylococcus aureus ATCC 43300 at 50 uM by RT-PCR method
Staphylococcus aureus [3] = test: Potentiation of oxacillin induced antibacterial activity against methicillin-resistant Staphylococcus aureus USA300 harboring stk1 deletion mutant co-transfected with a plasmid bearing stk1 assessed as fold change in oxacillin MIC at 50 uM after 18 hrs by CLSI protocol based broth microdilution assay
Staphylococcus aureus [4] = test: Upregulation of blaZ gene expression in methicillin-resistant Staphylococcus aureus USA100 at 50 uM by RT-PCR method
Staphylococcus aureus [5] = test: Upregulation of mecA gene expression in methicillin-resistant Staphylococcus aureus ATCC 43300 at 50 uM by RT-PCR method
Staphylococcus aureus [6] = test: Potentiation of oxacillin induced antibacterial activity against methicillin-resistant Staphylococcus aureus USA100 assessed as oxacillin MIC at 25 uM after 18 hrs by CLSI protocol based broth microdilution assay
Staphylococcus aureus [7] = test: Upregulation of blaZ gene expression in methicillin-resistant Staphylococcus aureus USA100 at 25 uM by RT-PCR method
Staphylococcus aureus [8] = test: Upregulation of mecA gene expression in methicillin-resistant Staphylococcus aureus COL at 25 uM by RT-PCR method
Staphylococcus aureus [9] = test: Potentiation of methicillin induced antibacterial activity against methicillin-resistant Staphylococcus aureus ATCC 43300 assessed as fold change in methicillin MIC at 25 uM after 18 hrs by CLSI protocol based broth microdilution assay
Staphylococcus aureus [10] = test: Potentiation of oxacillin induced antibacterial activity against methicillin-resistant Staphylococcus aureus assessed as fold decrease in mecA gene expression at 25 uM by RT-qPCR analysis; summary of the method: as §1
Staphylococcus aureus [11] = test: Potentiation of methicillin induced antibacterial activity against methicillin-resistant Staphylococcus aureus USA300 assessed as fold change in methicillin MIC at 25 uM after 18 hrs by CLSI protocol based broth microdilution assay
Staphylococcus aureus [12] = test: Potentiation of ampicillin induced antibacterial activity against methicillin-resistant Staphylococcus aureus USA100 assessed as ampicillin MIC at 25 uM after 18 hrs by CLSI protocol based broth microdilution assay
Staphylococcus aureus [13] = test: Potentiation of cefoxitin induced antibacterial activity against methicillin-resistant Staphylococcus aureus ATCC 43300 assessed as cefoxitin MIC at 25 uM after 18 hrs by CLSI protocol based broth microdilution assay
Staphylococcus aureus [14] = test: Potentiation of ceftazidime induced antibacterial activity against methicillin-resistant Staphylococcus aureus USA100 assessed as fold change in ceftazidime MIC at 25 uM after 18 hrs by CLSI protocol based broth microdilution assay
Staphylococcus aureus [15] = test: Potentiation of methicillin induced antibacterial activity against methicillin-resistant Staphylococcus aureus ATCC 43300 assessed as methicillin MIC at 25 uM after 18 hrs by CLSI protocol based broth microdilution assay
Staphylococcus aureus [16] = test: Potentiation of oxacillin induced antibacterial activity against methicillin-resistant Staphylococcus aureus ATCC 43300 assessed as oxacillin MIC at 25 uM after 18 hrs by CLSI protocol based broth microdilution assay
Staphylococcus aureus [17] = test: Potentiation of methicillin induced antibacterial activity against methicillin-resistant Staphylococcus aureus COL assessed as methicillin MIC at 25 uM after 18 hrs by CLSI protocol based broth microdilution assay
Staphylococcus aureus [18] = test: Potentiation of cefoxitin induced antibacterial activity against methicillin-resistant Staphylococcus aureus ATCC 43300 assessed as fold change in cefoxitin MIC at 25 uM after 18 hrs by CLSI protocol based broth microdilution assay
Staphylococcus aureus [19] = test: Potentiation of cefoxitin induced antibacterial activity against methicillin-resistant Staphylococcus aureus COL assessed as fold change in cefoxitin MIC at 25 uM after 18 hrs by CLSI protocol based broth microdilution assay
Staphylococcus aureus [20] = test: Potentiation of methicillin induced antibacterial activity against methicillin-resistant Staphylococcus aureus USA100 assessed as methicillin MIC at 25 uM after 18 hrs by CLSI protocol based broth microdilution assay
Staphylococcus aureus [21] = test: Potentiation of methicillin induced antibacterial activity against methicillin-resistant Staphylococcus aureus COL assessed as fold change in methicillin MIC at 25 uM after 18 hrs by CLSI protocol based broth microdilution assay
Staphylococcus aureus [22] = test: Potentiation of oxacillin induced antibacterial activity against methicillin-resistant Staphylococcus aureus USA300 harboring stk1 deletion mutant co-transfected with a plasmid bearing stk1 assessed as oxacillin MIC at 25 uM after 18 hrs by CLSI protocol based broth microdilution assay
Staphylococcus aureus [23] = test: Potentiation of oxacillin induced antibacterial activity against methicillin-resistant Staphylococcus aureus USA300 harboring stk1 deletion mutant assessed as fold change in oxacillin MIC at 25 uM after 18 hrs by CLSI protocol based broth microdilution assay
Staphylococcus aureus [24] = test: Potentiation of cefoxitin induced antibacterial activity against methicillin-resistant Staphylococcus aureus USA100 assessed as cefoxitin MIC at 25 uM after 18 hrs by CLSI protocol based broth microdilution assay
Staphylococcus aureus [25] = test: Potentiation of ceftazidime induced antibacterial activity against methicillin-resistant Staphylococcus aureus COL assessed as fold change in ceftazidime MIC at 25 uM after 18 hrs by CLSI protocol based broth microdilution assay
Staphylococcus aureus [26] = test: Potentiation of cefoxitin induced antibacterial activity against methicillin-resistant Staphylococcus aureus USA300 assessed as cefoxitin MIC at 25 uM after 18 hrs by CLSI protocol based broth microdilution assay
Staphylococcus aureus [27] = test: Potentiation of ampicillin induced antibacterial activity against methicillin-resistant Staphylococcus aureus USA300 assessed as fold change in ampicillin MIC at 25 uM after 18 hrs by CLSI protocol based broth microdilution assay
Staphylococcus aureus [28] = test: Potentiation of oxacillin induced antibacterial activity against methicillin-resistant Staphylococcus aureus USA300 assessed as fold change in oxacillin MIC at 25 uM after 18 hrs by CLSI protocol based broth microdilution assay
Staphylococcus aureus [29] = test: Potentiation of cefoxitin induced antibacterial activity against methicillin-resistant Staphylococcus aureus COL assessed as cefoxitin MIC at 25 uM after 18 hrs by CLSI protocol based broth microdilution assay
Staphylococcus aureus [30] = test: Potentiation of methicillin induced antibacterial activity against methicillin-resistant Staphylococcus aureus USA300 assessed as methicillin MIC at 25 uM after 18 hrs by CLSI protocol based broth microdilution assay
Staphylococcus aureus [31] = test: Potentiation of ceftazidime induced antibacterial activity against methicillin-resistant Staphylococcus aureus COL assessed as ceftazidime MIC at 25 uM after 18 hrs by CLSI protocol based broth microdilution assay
Staphylococcus aureus [32] = test: Upregulation of blaZ gene expression in methicillin-resistant Staphylococcus aureus ATCC 43300 at 25 uM by RT-PCR method
Staphylococcus aureus [33] = test: Potentiation of ceftazidime induced antibacterial activity against methicillin-resistant Staphylococcus aureus ATCC 43300 assessed as fold change in ceftazidime MIC at 25 uM after 18 hrs by CLSI protocol based broth microdilution assay

Compound: Brc1cccc2c1[nH]c1ccccc12
- fold change (FC) (Staphylococcus aureus [1]): 1.36
- Activity (Staphylococcus aureus [2]): inactive
- fold change (FC) (Staphylococcus aureus [3]): 4
- Activity (Staphylococcus aureus [4]): inactive
- Activity (Staphylococcus aureus [5]): inactive

Compound: Brc1cccc2[nH]c3ccccc3c12
- MIC (Staphylococcus aureus [6]): 16 µg/mL
- Activity (Staphylococcus aureus [7]): inactive
- Activity (Staphylococcus aureus [8]): inactive
- fold change (FC) (Staphylococcus aureus [9]): 1
- fold change (FC) (Staphylococcus aureus [10]): 4
- fold change (FC) (Staphylococcus aureus [11]): 4
- MIC (Staphylococcus aureus [12]): 8 µg/mL
- MIC (Staphylococcus aureus [13]): 16 µg/mL
- fold change (FC) (Staphylococcus aureus [14]): 1
- MIC (Staphylococcus aureus [15]): 4 µg/mL
- MIC (Staphylococcus aureus [16]): 4 µg/mL
- MIC (Staphylococcus aureus [17]): 1020 µg/mL
- fold change (FC) (Staphylococcus aureus [18]): 4
- fold change (FC) (Staphylococcus aureus [19]): 1
- MIC (Staphylococcus aureus [20]): 32 µg/mL
- fold change (FC) (Staphylococcus aureus [21]): 1
- MIC (Staphylococcus aureus [22]): 0.5 µg/mL
- fold change (FC) (Staphylococcus aureus [23]): 1
- MIC (Staphylococcus aureus [24]): 64 µg/mL
- fold change (FC) (Staphylococcus aureus [25]): 1
- MIC (Staphylococcus aureus [26]): 8 µg/mL
- fold change (FC) (Staphylococcus aureus [27]): 4
- fold change (FC) (Staphylococcus aureus [28]): 4
- MIC (Staphylococcus aureus [29]): 256 µg/mL
- MIC (Staphylococcus aureus [30]): 8 µg/mL
- MIC (Staphylococcus aureus [31]): 1020 µg/mL
- Activity (Staphylococcus aureus [32]): inactive
- fold change (FC) (Staphylococcus aureus [33]): 2
